Source: PubChem BioAssay
An excerpt weighted towards active compounds, which were near 3.7% of everything screened.
KCNK9 block = blocks the human KCNK9 two-pore domain potassium channel; Q9NPC2; HEK293 KCNK9, FluxOR thallium flux fluorescence; stronger effect = lower value; B-score at 10 µM; hit rate 1.2% among 310,000;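 active = ratio B-score over 3 SD below the library mean, with starting fluorescence within 5 SD of its mean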;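 note: negative B-score means less thallium flux so channel inhibition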
KCNQ1 block = human KCNQ1 channel inhibition; P51787; CHO-K1 KCNQ1, FluxOR thallium flux fluorescence; stronger effect = higher value; B-score at 10 µM; hit rate 1.3% among 310,000;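 active = compounds whose thallium flux B-score, printed positive for inhibition, exceeds three library SD while starting fluorescence stays within three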;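 note: channel opened by potassium depolarization with thallium stimulus after 20 min compound exposure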
hERG protect = compounds protecting human hERG from proarrhythmic drug block | activation (rescue from dofetilide block), less the hit threshold, % at 10 µM | CHO-hERG, FluxOR thallium flux, dofetilide IC70 present | hit rate 0.51% among 310,000 | AID 1511;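 active = activation above the mean of controls blocked by dofetilide plus 5 SD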;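 note: thallium influx through hERG after potassium depolarization seen as dye fluorescence rise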
Kir21 inh = blocks the mouse Kir2.1 inward-rectifier potassium channel. B-score at 10 µM. P35561. hit rate 0.85% among 310,000. HEK293-Kir2.1, FluxOR thallium flux fluorescence; stronger effect = lower value;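 active = fluorescence ratio B-score at or below minus 3 SD of library scores, with starting-brightness B-score within 2 SD, cut at about -4.2 in these data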;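 note: channel flux triggered by added potassium and thallium sulfate stimulus; B-score of peak minus minimum fluorescence over baseline after thallium stimulus; more negative B-score means stronger Kir2.1 block with less thallium influx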
Target sequence (P35561 whole entry, looked up): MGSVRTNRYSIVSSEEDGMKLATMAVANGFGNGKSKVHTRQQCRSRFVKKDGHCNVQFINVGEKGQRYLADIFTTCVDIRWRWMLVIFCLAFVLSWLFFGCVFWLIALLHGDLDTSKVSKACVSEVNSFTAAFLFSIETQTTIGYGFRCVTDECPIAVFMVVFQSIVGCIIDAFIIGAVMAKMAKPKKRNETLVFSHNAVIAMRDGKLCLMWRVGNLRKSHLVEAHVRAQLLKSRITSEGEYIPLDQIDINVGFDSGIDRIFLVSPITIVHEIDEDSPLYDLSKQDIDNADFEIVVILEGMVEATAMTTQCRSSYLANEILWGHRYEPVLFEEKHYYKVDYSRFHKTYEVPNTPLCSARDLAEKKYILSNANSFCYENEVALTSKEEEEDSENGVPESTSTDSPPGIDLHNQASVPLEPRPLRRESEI
KCNK3 inh = human KCNK3 channel inhibition, primary screen. hit rate 0.84% among 340,000. CHO-KCNK3 thallium flux, FluxOR fluorescence; stronger effect = lower value. O14649. B-score at 10 µM. AID 602410;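 active = B-score under library mean minus 4 SD, starting fluorescence ratio at most library mean plus 5 SD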;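 note: more negative B-score means stronger inhibition of thallium flux through KCNK3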
KCNQ1 act = potentiates or activates the human KCNQ1 potassium channel; CHO-K1 KCNQ1, thallium flux FluxOR fluorescence; stronger effect = higher value; B-score at 10 µM; hit rate 0.35% among 310,000;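 active = fluorescence ratio B-score, a plate-corrected score, at least three library SD, with initial intensity B-score within 5 SD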
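assay system = CHO-K1 cells stably expressing KCNQ1 | medium = assay buffer, equal DMSO in all wells | timing = 37 °C overnight plating, 90-min dark dye load, 20-min compound pretreatment | measured by = kinetic FluxOR thallium fluorescence, 10-s 1-Hz baseline, 110-s post-stimulus read | measure = fluorescence change relative to baseline, converted to B score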
KCNK9 block conf = human KCNK9 inhibitor confirmation; shares compounds with KCNK9 block; HEK293 KCNK9 cells, FluxOR thallium flux fluorescence; inhibition, % at 10 µM; hit rate 43% among 4,900;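 active = thallium signal inhibited by more than 5 SD of the compound-free buffer control wells, on both duplicate plates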;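 note: 0% = assay buffer control wells without compound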
Kir2-1 spec = selectivity of KCNK9 modulators against mouse Kir2.1; shares compounds with KCNK9 block; Kir2.1 cells, FluxOR thallium flux fluorescence; inhibition, % at 10 µM; hit rate 4% among 4,900;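 active = thallium signal drop more than 5 SD beyond the mean of the no-compound control wells, seen in both duplicate plates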;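 note: signal is fluorescence rise after thallium addition divided by baseline fluorescence; plate controls were assay buffer only for no effect and full block by chlorpromazine control for full effect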
HEK293 Tl ctr = second counter-screen for KCNK9 modulators: effect in non-induced cells. AID 492997. inhibition, % at 10 µM. hit rate 40% among 4,900. non-induced KCNK9-HEK293, FluxOR thallium flux. shares compounds with KCNK9 block;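 active = thallium signal drop beyond 5 SD of the untreated control mean, on both duplicate plates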;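 note: plate controls were buffer only IC0 wells for no effect and SID17386958 at its maximal inhibitory level for full effect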
Starred values were filed as active, the others as inactive; i = inactive; . = not tested or not shown.

SMILES	KCNK9 block	KCNQ1 block	hERG protect	Kir21 inh	KCNK3 inh	KCNQ1 act	KCNK9 block conf	Kir2-1 spec	HEK293 Tl ctr
COc1ccc(C(CCN)Cc2ccccc2)cc1 (stereo not given)	i	i	-4.4	-2.96	i	i	.	.	.
CCOc1ccc(Br)cc1C1=NN(C(C)=O)C(c2ccc([N+](=O)[O-])s2)O1 (stereo not given)	-10.3*	i	-7.1	0	-10.2*	i	63.0%*	i	39.5%*
O=C(CCN1C(=O)[C@@H]2Cc3ccccc3CN2C1=O)NCc1ccc(Cl)cc1	i	i	-13.8	0.2	i	i	.	.	.
CCN1CCCC1CNC(=O)c1cc(S(=O)(=O)N(C)C)ccc1Cl (stereo not given)	i	i	-5.2	0.51	i	i	.	.	.
COc1ccccc1OCCOCCOc1c(C)cc(C)cc1Br	i	i	-5.9	1.61	i	i	i	i	i
Cc1ccc(/C=N/N2CCN(Cc3cccc4ccccc34)CC2)s1	i	i	-4.3	-0.02	i	i	i	i	i
CCOC(=O)C(C)On1c(-c2ccccc2)nc2ccc([N+](=O)[O-])cc21 (stereo not given)	i	i	-16.1	-1.41	i	i	.	.	.
CCN(CC(=O)NC1CCS(=O)(=O)C1)C(=O)c1ccc(OC)c([N+](=O)[O-])c1 (stereo not given)	.	.	.	.	i	.	.	.	.
O=C(Cc1cccs1)NC(c1ccccc1)c1ccccc1	i	i	-9.4	-0.07	i	i	.	.	.
COc1ccc(C(=O)NC(=S)N(C)C2CCCCC2)cc1	i	i	-3.8	-1.43	i	i	.	.	.
COCCNC(=O)c1c(CSc2ccccc2)noc1C(=O)NCc1ccccc1	i	i	-5.6	1.78	i	i	.	.	.
CCn1c(CCCOc2ccc(Cl)cc2Cl)nnc1SCC(=O)Nc1cc(F)ccc1C	-9.71*	i	-6.0	0.03	i	i	57.5%*	i	30.5%*
COc1cccc(C(=O)C2CCCN(Cc3cccc(-n4cccn4)c3)C2)c1 (stereo not given)	i	i	-14.3	-1.14	i	i	i	i	i
Cc1c(C(=O)Nc2nc3ccccc3[nH]2)cccc1[N+](=O)[O-]	-8.39*	i	-4.9	1.83	i	i	47.0%*	i	25.5%*
CC(=O)c1cccc(-n2c(CCC(=O)O)ccc2-c2ccc(C)cc2)c1	-15.4*	i	1.9	0.75	i	i	i	i	i
COc1cc(N2CCCC2)c(OC)cc1/C=C(/C#N)c1ccc(Br)cc1	i	i	-10.5	-1.53	i	i	.	.	.
Cc1ccc(C(=O)O/N=C/c2c(C(F)(F)F)nn(C)c2Sc2ccc(Cl)cc2)cc1	i	i	-7.1	1.14	i	i	i	i	i
O=C(OCc1ccccc1)c1cccc(-c2nnc(-c3ccccc3)o2)c1	i	i	-34.1	-0.52	i	i	.	.	.
CCOc1cccc(C(=O)NC(=S)Nc2ccc3c(c2)OCCO3)c1	i	i	-6.2	0.22	i	i	i	i	i
Cc1[nH]c2ccccc2c1/C=N/NC(N)=S	i	i	-11.6	-0.04	i	i	.	.	.
CCCCN(C(=O)c1c(C)noc1C)c1c(N)n(CCCC)c(=O)[nH]c1=O	i	i	-8.1	-1.3	i	i	.	.	.
COC(=O)Cc1csc(Nc2ccccc2)n1	i	i	-2.8	0.01	i	i	.	.	.
C=CCNCCOc1ccccc1-c1ccccc1	i	i	-3.1	-1.31	i	i	.	.	.
CCOC(=O)[C@@H]1[C@H]2COc3ccccc3[C@@H]2N2C(=O)N(c3cccc(Cl)c3)C(=O)[C@@]12C	-12.3*	i	-13.6	-0.07	i	i	56.5%*	i	35.0%*
